Experimental data reported in ChEMBL document CHEMBL1938298, “Synthesis and characterization of [¹²⁵I]2-iodo N-[(S)-{(S)-1-methylpiperidin-2-yl}(phenyl)methyl]3-trifluoromethyl-benzamide as novel imaging probe for glycine transporter 1” (Bioorg Med Chem, 2011).
The source made the active and inactive calls. The rule behind the calls is not given here.

What was measured:
[1] = biological target: T1, Sodium- and chloride-dependent glycine transporter 1 (Rattus norvegicus) (UniProt P28572); test: Binding affinity to GlyT1 in rat brain cerebellum at 0.03 to 0.04 nM preincubated for 20 mins in binding buffer before compound addition measured after 30 mins by autoradiography in presence of GlyT1 inhibitor N-Me-SSR504734 relative to control; assay type: tissue-based; conditions: tested as the 125I-labelled form
T1 sequence (whole entry): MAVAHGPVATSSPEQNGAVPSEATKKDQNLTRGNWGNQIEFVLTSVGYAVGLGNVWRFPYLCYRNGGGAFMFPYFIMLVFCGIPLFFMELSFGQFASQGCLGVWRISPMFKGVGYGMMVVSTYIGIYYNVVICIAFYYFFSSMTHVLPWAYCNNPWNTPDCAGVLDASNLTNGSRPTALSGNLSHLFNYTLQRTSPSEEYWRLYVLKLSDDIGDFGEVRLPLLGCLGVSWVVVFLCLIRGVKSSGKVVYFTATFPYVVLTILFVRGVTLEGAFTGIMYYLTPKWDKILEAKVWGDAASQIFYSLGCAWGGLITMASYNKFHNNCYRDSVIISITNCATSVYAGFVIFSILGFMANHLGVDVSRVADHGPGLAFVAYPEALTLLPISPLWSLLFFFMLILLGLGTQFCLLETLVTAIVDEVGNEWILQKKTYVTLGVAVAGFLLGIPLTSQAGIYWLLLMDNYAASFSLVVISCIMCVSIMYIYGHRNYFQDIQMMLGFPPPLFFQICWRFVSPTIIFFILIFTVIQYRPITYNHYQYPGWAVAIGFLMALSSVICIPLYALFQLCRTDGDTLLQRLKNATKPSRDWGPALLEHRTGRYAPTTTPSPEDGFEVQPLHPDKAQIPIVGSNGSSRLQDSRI
How it was run: (§1)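 Rat brain sagittal sections (20 µm) preincubated 20 min at 25 °C in Tris-HCl buffer pH 7.5 (NaCl, KCl, MgCl2, CaCl2), then 30 min at 25 °C with [125I] tracer (100 kBq, 0.03–0.04 nM) plus competitor (10 µM; glycine 1 or 10 mM). Cold washes, imaging plate 3 days, ROI PSL minus background per mm². % control from ≥triplicate slices, three rats.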

[2] = biological target: T1, Sodium- and chloride-dependent glycine transporter 1 (Rattus norvegicus); test: Binding affinity to GlyT1 in rat brain midbrain at 0.03 to 0.04 nM preincubated for 20 mins in binding buffer before compound addition measured after 30 mins by autoradiography in presence of 0.01 mM GlyT1 inhibitor SSR504734 relative to control; assay type: tissue-based; conditions: tested as the 125I-labelled form; how it was run: as §1
[3] = biological target: T1, Sodium- and chloride-dependent glycine transporter 1 (Rattus norvegicus); test: Binding affinity to GlyT1 in rat brain cerebral cortex at 0.03 to 0.04 nM preincubated for 20 mins in binding buffer before compound addition measured after 30 mins by autoradiography in presence of GlyT1 inhibitor N-Me-SSR504734 relative to control; assay type: tissue-based; conditions: tested as the 125I-labelled form; how it was run: as §1
[4] = biological target: T1, Sodium- and chloride-dependent glycine transporter 1 (Rattus norvegicus); test: Binding affinity to GlyT1 in rat brain cerebellum at 0.03 to 0.04 nM preincubated for 20 mins in binding buffer before compound addition measured after 30 mins by autoradiography in presence of 0.01 mM GlyT1 inhibitor HPCP relative to control; assay type: tissue-based; conditions: tested as the 125I-labelled form; how it was run: as §1
[5] = biological target: T1, Sodium- and chloride-dependent glycine transporter 1 (Rattus norvegicus); test: Binding affinity to GlyT1 in rat brain corpus callosum at 0.03 to 0.04 nM preincubated for 20 mins in binding buffer before compound addition measured after 30 mins by autoradiography in presence of GlyT1 inhibitor N-Me-SSR504734 relative to control; assay type: tissue-based; conditions: tested as the 125I-labelled form; how it was run: as §1
[6] = biological target: T1, Sodium- and chloride-dependent glycine transporter 1 (Rattus norvegicus); test: Binding affinity to GlyT1 in rat brain cerebral cortex at 0.03 to 0.04 nM preincubated for 20 mins in binding buffer before compound addition measured after 30 mins by autoradiography in presence of 0.01 mM GlyT1 inhibitor SSR504734 relative to control; assay type: tissue-based; conditions: tested as the 125I-labelled form; how it was run: as §1
[7] = biological target: T1, Sodium- and chloride-dependent glycine transporter 1 (Rattus norvegicus); test: Binding affinity to GlyT1 in rat brain cerebellum at 0.03 to 0.04 nM preincubated for 20 mins in binding buffer before compound addition measured after 30 mins by autoradiography in presence of 1 mM GlyT1 substrate glycine relative to control; assay type: tissue-based; conditions: tested as the 125I-labelled form; how it was run: as §1
[8] = biological target: T1, Sodium- and chloride-dependent glycine transporter 1 (Rattus norvegicus); test: Binding affinity to GlyT1 in rat brain striatum at 0.03 to 0.04 nM preincubated for 20 mins in binding buffer before compound addition measured after 30 mins by autoradiography relative to control; assay type: tissue-based; conditions: tested as the 125I-labelled form
Lung [9] = test: Drug uptake in ddY mouse lung at 11.1 kBq, iv after 5 min by gamma counting; assay type: ADME, organism-based; conditions: in vivo
How it was run: (§2)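 Male ddY mice (6 weeks, 30–35 g) were given about 11.1 kBq of [125I]tracer in 0.1 mL i.v. via the tail vein. At each time point the animals were killed and organs dissected, weighed and gamma-counted. Uptake is expressed as % injected dose per gram of tissue, mean ± SD, n = 5–6.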

Heart = test: Drug uptake in ddY mouse heart at 11.1 kBq, iv after 180 min by gamma counting; assay type: ADME, organism-based; conditions: in vivo, 3 h
How it was run: (§3)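 Male ddY mice (6 weeks, 30–35 g) received about 11.1 kBq [125I]tracer in 0.1 mL i.v. via tail vein. Killed at set times, organs dissected and weighed, radioactivity gamma counted. Reported as % injected dose/g tissue, mean ± SD, n = 5–6.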

Lung [10] = test: Drug uptake in ddY mouse lung at 11.1 kBq, iv after 30 min by gamma counting; assay type: ADME, organism-based; conditions: in vivo, 0.5 h; how it was run: as §2
Brain [11] = test: Drug uptake in ddY mouse brain at 11.1 kBq, iv after 0.5 min by gamma counting; assay type: ADME, organism-based; conditions: in vivo; how it was run: as §3
Blood = test: Drug uptake in ddY mouse blood at 11.1 kBq, iv after 0.5 min by gamma counting; assay type: ADME, organism-based; conditions: in vivo; how it was run: as §3
Lung [12] = test: Drug uptake in ddY mouse lung at 11.1 kBq, iv after 15 min by gamma counting; assay type: ADME, organism-based; conditions: in vivo; how it was run: as §2
Pancreas [13] = test: Drug uptake in ddY mouse pancreas at 11.1 kBq, iv after 180 min by gamma counting; assay type: ADME, organism-based; conditions: in vivo, 3 h; how it was run: as §2
Mus musculus = test: In vivo binding affinity to GlyT1 in ddY mouse brain medullary region at 33.3 kBq, iv after 30 mins in presence of N-Me-SSR504734 2 mg/kg, iv administered 15 mins prior to compound administration relative to control; assay type: functional, Medulla of organ
How it was run: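 Male ddY mice (6 W, 30–35 g) were given [125I]5 (ca. 33.3 kBq, 0.1 mL) iv via tail vein. Blocker (2 mg/kg in 30% DMSO/saline) was given iv 15 min before the tracer. Mice were killed 30 or 60 min after injection and the brain regions were dissected and weighed. Gamma counting gave % dose/g, compared with control; n = 5–6.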

Stomach [14] = test: Drug uptake in ddY mouse stomach at 11.1 kBq, iv after 30 min by gamma counting; assay type: ADME, organism-based; conditions: in vivo, 0.5 h; how it was run: as §2
Stomach [15] = test: Drug uptake in ddY mouse stomach at 11.1 kBq, iv after 60 min by gamma counting; assay type: ADME, organism-based; conditions: in vivo, 1 h; how it was run: as §2
Brain [16] = test: Drug uptake in ddY mouse brain at 11.1 kBq, iv after 5 min by gamma counting; assay type: ADME, organism-based; conditions: in vivo; how it was run: as §3
Intestine [17] = test: Drug uptake in ddY mouse intestine at 11.1 kBq, iv after 60 min by gamma counting; assay type: ADME, organism-based; conditions: in vivo, 1 h; how it was run: as §3
Intestine [18] = test: Drug uptake in ddY mouse intestine at 11.1 kBq, iv after 180 min by gamma counting; assay type: ADME, organism-based; conditions: in vivo, 3 h; how it was run: as §3
Pancreas [19] = test: Drug uptake in ddY mouse pancreas at 11.1 kBq, iv after 5 min by gamma counting; assay type: ADME, organism-based; conditions: in vivo; how it was run: as §2

In the case of `CN1CCCC[C@H]1[C@@H](NC(=O)c1cccc(C(F)(F)F)c1I)c1ccccc1`, the Activity [1] is reported as 28.9%, the Activity [2] is reported as 28.9% and the Activity [3] is reported as 37.5%. For the same molecule, the Activity [4] was 23%, the Activity [5] was 20.2% and the Activity [6] was 29.3%. For the same molecule, the Activity [7] was 97.4% and the Activity [8] was “inactive”.

`CN1CCCC[C@H]1[C@@H](NC(=O)c1cccc(C(F)(F)F)c1[125I])c1ccccc1` was tested, and the Drug uptake (Lung [9]) was 19.3 % ID/g, the Drug uptake (Heart) was 1.79 % ID/g and the Drug uptake (Lung [10]) was 17.07 % ID/g. The Drug uptake (Brain [11]) was 0.51 % ID/g, the Drug uptake (Blood) was 1.35 % ID/g and the Drug uptake (Lung [12]) was 15.24 % ID/g. For the same molecule, the Drug uptake (Pancreas [13]) was 4.84 % ID/g, the Activity (Mus musculus) was 59% and the Drug uptake (Stomach [14]) was 8.66 % ID/g. For the same molecule, the Drug uptake (Stomach [15]) was 8.26 % ID/g, the Drug uptake (Brain [16]) was 1.33 % ID/g and the Drug uptake (Intestine [17]) was 9.59 % ID/g. The Drug uptake (Intestine [18]) was 17.13 % ID/g and the Drug uptake (Pancreas [19]) was 6.4 % ID/g.
